Results: ChEMBL document CHEMBL4190252, “Synthesis, antitumor activity and CDK1 inhibiton of new thiazole nortopsentin analogues” (Eur J Med Chem, 2017)
Calls of active or inactive are those of the source. The rule behind the calls is not given here.

system: CCRF-CEM; test: Growth inhibition of human CCRF-CEM cells incubated for 48 hrs by sulforhodamine B assay; type: functional; settings: not given
Procedure, shortened: (§1)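 NCI full panel screen: five 10-fold dilutions (10^-4–10^-8 M). GI50 is the molar concentration giving 50% inhibition of net cell growth.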

Row | Compound | GI50 [µM]
1 | COCCn1cc(-c2csc(-c3c[nH]c4ccccc34)n2)c2cccnc21 | > 100

system: EKVX; test: Growth inhibition of human EKVX cells incubated for 48 hrs by sulforhodamine B assay; type: functional; settings: not given; procedure, shortened: as §1

Row | Compound | GI50 [µM]
2 | COCCn1cc(-c2csc(-c3c[nH]c4ccccc34)n2)c2cccnc21 | 2

system: NCI-H322M; test: Growth inhibition of human NCI-H322M cells incubated for 48 hrs by sulforhodamine B assay; type: functional; settings: not given; procedure, shortened: as §1

Row | Compound | GI50 [µM]
3 | COCCn1cc(-c2csc(-c3c[nH]c4ccccc34)n2)c2cccnc21 | > 100

system: NCI-H460; test: Growth inhibition of human NCI-H460 cells incubated for 48 hrs by sulforhodamine B assay; type: functional; settings: NCI-H460, 48 h; procedure, shortened: as §1

Row | Compound | GI50 [µM]
4 | COCCn1cc(-c2csc(-c3c[nH]c4ccccc34)n2)c2cccnc21 | 3.4

system: SW-620; test: Growth inhibition of human SW620 cells incubated for 48 hrs by sulforhodamine B assay; type: functional; settings: SW-620, 48 h
Procedure, shortened: (§2)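 NCI full-panel human tumour cell screen. Cells were exposed to five 10-fold dilutions from 10^-4 to 10^-8 M. GI50 is the molar concentration giving 50% inhibition of net cell growth, and a mean graph midpoint was calculated across the panel.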

Row | Compound | GI50 [µM]
5 | COCCn1cc(-c2csc(-c3c[nH]c4ccccc34)n2)c2cccnc21 | 3.52

system: SF-539; test: Growth inhibition of human SF539 cells incubated for 48 hrs by sulforhodamine B assay; type: functional; settings: SF-539, 48 h; procedure, shortened: as §1

Row | Compound | GI50 [µM]
6 | COCCn1cc(-c2csc(-c3c[nH]c4ccccc34)n2)c2cccnc21 | 5.91

system: SNB-75; test: Growth inhibition of human SNB75 cells incubated for 48 hrs by sulforhodamine B assay; type: functional; settings: SNB-75, 48 h; procedure, shortened: as §2

Row | Compound | GI50 [µM]
7 | COCCn1cc(-c2csc(-c3c[nH]c4ccccc34)n2)c2cccnc21 | 1.43

system: M14; test: Growth inhibition of human M14 cells incubated for 48 hrs by sulforhodamine B assay; type: functional; settings: M14, 48 h; procedure, shortened: as §1

Row | Compound | GI50 [µM]
8 | COCCn1cc(-c2csc(-c3c[nH]c4ccccc34)n2)c2cccnc21 | 3.22

system: MDA-MB-435; test: Growth inhibition of human MDA-MB-435 cells incubated for 48 hrs by sulforhodamine B assay; type: functional; settings: MDA-MB-435, 48 h; procedure, shortened: as §1

Row | Compound | GI50 [µM]
9 | COCCn1cc(-c2csc(-c3c[nH]c4ccccc34)n2)c2cccnc21 | 0.86

system: SK-MEL-2; test: Growth inhibition of human SK-MEL-2 cells incubated for 48 hrs by sulforhodamine B assay; type: functional; settings: SK-MEL-2, 48 h; procedure, shortened: as §2

Row | Compound | GI50 [µM]
10 | COCCn1cc(-c2csc(-c3c[nH]c4ccccc34)n2)c2cccnc21 | 7.38

system: SK-MEL-28; test: Growth inhibition of human SK-MEL-28 cells incubated for 48 hrs by sulforhodamine B assay; type: functional; settings: SK-MEL-28, 48 h; procedure, shortened: as §2

Row | Compound | GI50 [µM]
11 | COCCn1cc(-c2csc(-c3c[nH]c4ccccc34)n2)c2cccnc21 | 8.19

system: SK-MEL-5; test: Growth inhibition of human SK-MEL-5 cells incubated for 48 hrs by sulforhodamine B assay; type: functional; settings: SK-MEL-5, 48 h; procedure, shortened: as §2

Row | Compound | GI50 [µM]
12 | COCCn1cc(-c2csc(-c3c[nH]c4ccccc34)n2)c2cccnc21 | 3.22

system: OVCAR-3; test: Growth inhibition of human OVCAR3 cells incubated for 48 hrs by sulforhodamine B assay; type: functional; settings: OVCAR-3, 48 h; procedure, shortened: as §1

Row | Compound | GI50 [µM]
13 | COCCn1cc(-c2csc(-c3c[nH]c4ccccc34)n2)c2cccnc21 | 2.94

system: OVCAR-4; test: Growth inhibition of human OVCAR4 cells incubated for 48 hrs by sulforhodamine B assay; type: functional; settings: OVCAR-4, 48 h; procedure, shortened: as §1

Row | Compound | GI50 [µM]
14 | COCCn1cc(-c2csc(-c3c[nH]c4ccccc34)n2)c2cccnc21 | 1.76

system: CAKI-1; test: Growth inhibition of human Caki1 cells incubated for 48 hrs by sulforhodamine B assay; type: functional; settings: CAKI-1, 48 h; procedure, shortened: as §1

Row | Compound | GI50 [µM]
15 | COCCn1cc(-c2csc(-c3c[nH]c4ccccc34)n2)c2cccnc21 | 8.36

system: RXF 393; test: Growth inhibition of human RXF393 cells incubated for 48 hrs by sulforhodamine B assay; type: functional; settings: RXF 393, 48 h; procedure, shortened: as §1

Row | Compound | GI50 [µM]
16 | COCCn1cc(-c2csc(-c3c[nH]c4ccccc34)n2)c2cccnc21 | 5.76

system: UO-31; test: Growth inhibition of human UO31 cells incubated for 48 hrs by sulforhodamine B assay; type: functional; settings: UO-31, 48 h; procedure, shortened: as §2

Row | Compound | GI50 [µM]
17 | COCCn1cc(-c2csc(-c3c[nH]c4ccccc34)n2)c2cccnc21 | 4.15

system: DU-145; test: Growth inhibition of human DU145 cells incubated for 48 hrs by sulforhodamine B assay; type: functional; settings: DU-145, 48 h; procedure, shortened: as §1

Row | Compound | GI50 [µM]
18 | COCCn1cc(-c2csc(-c3c[nH]c4ccccc34)n2)c2cccnc21 | 15.4

system: MDA-MB-231; test: Growth inhibition of human MDA-MB-231 cells incubated for 48 hrs by sulforhodamine B assay; type: functional; settings: MDA-MB-231, 48 h; procedure, shortened: as §1

Row | Compound | GI50 [µM]
19 | COCCn1cc(-c2csc(-c3c[nH]c4ccccc34)n2)c2cccnc21 | 5.05

system: T47D; test: Growth inhibition of human T47D cells incubated for 48 hrs by sulforhodamine B assay; type: functional; settings: not given; procedure, shortened: as §2

Row | Compound | GI50 [µM]
20 | COCCn1cc(-c2csc(-c3c[nH]c4ccccc34)n2)c2cccnc21 | 0.42

system: MCF7; test: Induction of apoptosis in human MCF7 cells assessed as early apoptotic cells at 2 x 10^-6 M after 72 hrs by Annexin V/propidium iodide double staining-based flow cytometry (reference value: 1%); type: functional; settings: not given
Procedure, shortened: (§3)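 MCF-7 cells were grown in RPMI with 10% FBS, 2 mM L-glutamine and antibiotics at 37 °C in 5% CO2. They were seeded at 2.0 x 10^5 cells/cm2 in triplicate, left to adhere overnight, then treated for 72 h; DMSO 0.1% served as vehicle. Trypsinised cells at 2.0 x 10^5/mL were stained with annexin V-FITC and PI for 15 min at room temperature in the dark. At least 1.0 x 10^4 cells were gated into viable, early apoptotic, late apoptotic and necrotic quadrants.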

Row | Compound | Activity [%]
21 | COCCn1cc(-c2csc(-c3c[nH]c4ccccc34)n2)c2cccnc21 | 46.5

system: MCF7; test: Induction of apoptosis in human MCF7 cells assessed as late apoptotic cells at 2 x 10^-6 M after 72 hrs by Annexin V/propidium iodide double staining-based flow cytometry (reference value: 0%); type: functional; settings: not given; procedure, shortened: as §3

Row | Compound | Activity [%]
22 | COCCn1cc(-c2csc(-c3c[nH]c4ccccc34)n2)c2cccnc21 | 0

system: MCF7; test: Induction of apoptosis in human MCF7 cells assessed as necrotic cells at 2 x 10^-6 M after 72 hrs by Annexin V/propidium iodide double staining-based flow cytometry (reference value: 0.1%); type: functional; settings: not given; procedure, shortened: as §3

Row | Compound | Activity [%]
23 | COCCn1cc(-c2csc(-c3c[nH]c4ccccc34)n2)c2cccnc21 | 0.1

system: MCF7; test: Cell cycle arrest in human MCF7 cells assessed as increase in accumulation at G2/M phase at GI50 concentration after 48 hrs by propidium iodide-staining based flow cytometry; type: functional; settings: not given
Procedure, shortened: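 Cells were trypsinized, washed in cold PBS, and 1 x 10^6 cells stained with 20 µg/ml PI plus 200 µg/ml RNase for 30 min at room temperature in the dark. At least 1x 10^4 cells were analysed by flow cytometry. Mean±SD of three experiments in triplicate.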

Row | Compound | Activity
24 | COCCn1cc(-c2csc(-c3c[nH]c4ccccc34)n2)c2cccnc21 | Active

system: Caco-2; test: Cytotoxicity against human Caco2 cells assessed as reduction in cell viability after 72 hrs by MTT assay; type: cell-based; settings: caco-2, 72 h
Procedure, shortened: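 Caco-2 cells grown in RPMI with 10% FBS and L-glutamine, then treated 15 days after confluence, once differentiated into normal intestinal-like cells. Seeded at 2 × 10^4 cells/well and exposed 72 h to 5–100 µM, DMSO 0.1% vehicle. MTT 2 h at 37 °C, formazan in DMSO, absorbance 570 nm. Vehicle control = 100%; LC50 from viability-versus-concentration plot. At least three experiments in triplicate.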

Row | Compound | LC50 [µM]
25 | COCCn1cc(-c2csc(-c3c[nH]c4ccccc34)n2)c2cccnc21 | 71.4

system: not listed separately; test: Selectivity index, ratio of LC50 for human Caco2 cells to GI50 for human MCF7 cells; type: toxicity; settings: Caco2 cells (LC50) and MCF7 cells (GI50), read-out: Selectivity Index
Procedure, shortened: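 Caco-2 cells were differentiated to a normal intestinal-like state for 15 days after confluence, seeded at 2 x 10^4 cells/well in RPMI, and treated with 5–100 µM for 72 h. MTT was added for 2 h at 37 °C, formazan was dissolved in DMSO and read at 570 nm. LC50 came from viability-versus-concentration plots, with at least three experiments in triplicate. SI is the Caco-2 LC50 divided by the MCF-7 GI50.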

Row | Compound | selectivity ratio
26 | COCCn1cc(-c2csc(-c3c[nH]c4ccccc34)n2)c2cccnc21 | 41

system: Caco-2; test: Cytotoxicity against human Caco2 cells assessed as reduction in cell survival at 25 to 100 uM after 72 hrs by MTT assay; type: cell-based; settings: caco-2, 72 h
Procedure, shortened: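 Caco-2 cells, differentiated 15 days post-confluence, seeded at 2 x 10^4 cells/well and treated 72 h with 5–100 µM compound. MTT added (5 mg/mL in FBS-free medium), 2 h at 37 °C, formazan dissolved in DMSO, absorbance at 570 nm. Viability relative to vehicle control (100%); LC50 taken from the viability-concentration plot. At least three experiments in triplicate.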

Row | Compound | Activity
27 | COCCn1cc(-c2csc(-c3c[nH]c4ccccc34)n2)c2cccnc21 | Toxic
